# Compound activity (PubChem)
# Sampled rows, rich in hits. Any-hit rate of the full collection: about 3%.
# S100A4 MyoIIA = inhibitors of human S100A4 binding to myosin IIA peptide; P26447; S100A4/TAMRA-MyoIIA peptide fluorescence polarization; inhibition, % at 10.7 µM; hit rate 0.14% among 360,000;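 active = mean inhibition of at least 70% across replicates, with every replicate also reaching that level; inconclusive = mean inhibition reaches 70% but some replicates fall short; inactive = mean inhibition below 70%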
# Target sequence (P26447 whole entry, looked up): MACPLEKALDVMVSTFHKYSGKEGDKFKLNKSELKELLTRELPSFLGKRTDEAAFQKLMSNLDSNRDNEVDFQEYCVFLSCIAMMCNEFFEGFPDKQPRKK
#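 Assay system: human S100A4 monomer with TAMRA-labelled myosin IIA peptide / Buffer or medium: Calcium-containing HEPES buffer, pH 7.2 / Reagent: TAMRA-labelled myosin IIA heavy-chain peptide probe, 5 nM / Compound: one dose per compound / Timing: polarization read 5 min after assay mix addition, stable 5–60 min / Benchmarks: neutral control DMSO, positive control TFP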
# Statin myotox sup = suppressors of simvastatin-induced myotoxicity in C2C12 myotubes. ATP luminescence, 48 h; scaled: DMSO 0, geranylgeraniol control 100. rescue of ATP level, % at 7.49 µM. hit rate 0.78% among 330,000. AID 602340;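 active = mean ATP rescue above about 67%, or every replicate alone reaching that limit, limit read from the data, passing the limit was not always enough; inconclusive = no clear call, values can overlap the other calls; inactive = mean under the limit and some replicate under it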;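 also: myotubes were challenged with 10 µM simvastatin during compound exposure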
# PGC1a acetyl inh = modulators of PGC1a acetylation | hit rate 0.17% among 350,000 | inhibition, % at 15.6 µM | U2OS PGC1a acetylation, AlphaScreen anti-acetyl-lysine; with virally co-expressed GCN5 acetyltransferase;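 active = every replicate shows inhibition of at least 40%; inconclusive = mean inhibition at least 40% but some replicate below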;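 also: 0% = neutral control wells and 100% = positive control wells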
# rRNA inh HTS = inhibits bacterial ribosomal RNA function over humanized ribosomes; E. coli WT GFP vs humanized-ribosome RFP mutants, fluorescence, 24 h; hits give low values; DMSO median 0, no signal -100; GFP signal change (wild-type ribosome), % (test concentration not listed); hit rate 1.6% among 350,000;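 active = significant combined selectivity score with lowered wild-type GFP, culture density cut under 30%, mutant RFP and density less affected; inactive = any of these conditions unmet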
# SIRT5 inh = sirtuin-5 (human) deacylase inhibition; Purified SirT5, succinyl-peptide AMC, trypsin-coupled fluorescence; AID 652115; hit rate 1.1% among 330,000; Q9NXA8; inhibition, % at 15 µM; in the data active = inhibition above about 15%; inconclusive = no clear call, values can overlap the other calls
# Target sequence (Q9NXA8 whole entry, looked up): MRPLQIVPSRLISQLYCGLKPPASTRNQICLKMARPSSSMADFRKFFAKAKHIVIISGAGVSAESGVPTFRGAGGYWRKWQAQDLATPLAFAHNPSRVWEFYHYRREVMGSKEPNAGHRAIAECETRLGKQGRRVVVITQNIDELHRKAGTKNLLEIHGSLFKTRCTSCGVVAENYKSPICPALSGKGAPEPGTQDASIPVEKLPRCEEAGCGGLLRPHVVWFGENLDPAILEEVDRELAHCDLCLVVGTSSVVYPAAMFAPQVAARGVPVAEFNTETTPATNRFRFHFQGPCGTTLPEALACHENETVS
# Cneo AK release = Cryptococcus neoformans lysis via adenylate kinase release. C. neoformans lysis, adenylate kinase release luminescence, 4 h; normalised: neutral wells 0, clomiphene wells 100. lysis activity, % at 15 µM. hit rate 0.2% among 360,000;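 active = mean lysis activity across replicates of at least 80%, whatever share of replicates individually reach that level; inactive = mean lysis activity below 80%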
#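 Schedule: static 4 h at 37 °C with compound, 1 h detection; system: C. neoformans cells; benchmarks: Clomiphene as positive control; buffer or medium: fresh YPD medium; measure: luminescence rise reflecting yeast cell lysis; measured by: luminescent adenylate kinase detection reagent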
# The depositor's hits bear a star; i = inactive; u = inconclusive; x = no result shown.
SMILES,S100A4 MyoIIA,Statin myotox sup,PGC1a acetyl inh,rRNA inh HTS,SIRT5 inh,Cneo AK release
O=C(Nc1cccnc1)c1ccc(Cl)c(S(=O)(=O)N2CCc3ccccc32)c1,-1,x,x,-26*,-6,x
CN1CCN(C(=O)C[C@H]2CC[C@@H]3[C@H](COC[C@H](O)CN3Cc3cccc(Cl)c3)O2)CC1,1,5,-2,-2,1,51
CCC1CCc2sc(C(=O)OCC(=O)N(CCOC)c3c(N)n(Cc4ccccc4)c(=O)[nH]c3=O)cc2C1 (stereo not drawn),-4,5,x,12,1,-1
Cc1ccc(S(=O)(=O)Nc2ccc3c(c2)CC(=O)N([C@H](C)CO)C[C@@H](C)[C@H](CN(C)Cc2ccc(Cl)c(Cl)c2)O3)cc1,-9,103*,-10,2,-5,6
CNC[C@@H]1Oc2ccc(NS(=O)(=O)c3c(C)noc3C)cc2C(=O)N([C@@H](C)CO)C[C@H]1C,8,8,14,5,0,8
CC(=O)N1C[C@@H]2[C@H](c3ccccc31)[C@@H](CO)N2C(=O)c1ccc(F)cc1,-31,-11,1,4,1,-1
C[C@@H]1CCCCO[C@H](CN(C)C(=O)CCCN(C)C)[C@@H](C)CN([C@H](C)CO)C(=O)c2cc(NS(=O)(=O)c3ccccc3)ccc2O1,-1,x,9,1,-1,0
COc1cc(C)c(Cl)cc1S(=O)(=O)NCCN1CCOCC1,x,123*,-12,x,x,3
Cc1cc(C)cc(-n2c(C)cc(/C=N\NC(=O)COc3cccc4cccnc34)c2C)c1,-5,x,1,-21*,-2,0
O=c1cc(CN2CCCCC2)c2c(ccc3ccccc32)o1,0,-8,9,-4,-5,-1
O=C(CSc1nccc(=O)[nH]1)N1c2ccccc2CCc2ccccc21,-8,12,2,-34*,11,2
COc1ccc(NC(=O)Nc2ccc3c(c2)CC(=O)N([C@@H](C)CO)C[C@@H](C)[C@H](CN(C)S(C)(=O)=O)O3)cc1,6,x,-5,0,x,x
O=C(NC(=S)NN1CCCCC1c1cccnc1)c1ccc(Br)cc1 (stereo not drawn),-5,-15,-6,x,1,-1
COc1ccc(S(=O)(=O)N[C@@H]2CC[C@@H](CC(=O)O)O[C@@H]2CO)cc1,9,-3,8,2,1,48
CCCS(=O)(=O)N1CCCC(C(=O)NCCN2CCC(Cc3ccccc3)CC2)C1 (stereo not drawn),x,117*,-3,x,x,-1
CCCNC(=O)N1C[C@@H]2[C@H](c3ccccc31)[C@H](CO)N2C(=O)Nc1ccc(F)cc1,5,-2,1,2,0,47
Nc1nnc(-c2ccccc2)c(-c2ccccc2)n1,x,121*,14,x,x,0
Cc1cccc(NC(=O)COc2ccc3c(c2)CCC3)n1,-3,-4,x,-7,4,x
C[C@@H]1CN([C@@H](C)CO)C(=O)c2c(c3ccccc3n2C)-c2ccccc2CO[C@@H]1CN(C)Cc1ccc(Oc2ccccc2)cc1,6,x,-24,1,7,x
C[C@@H]1CN([C@@H](C)CO)C(=O)c2cc(-c3cncnc3)cnc2O[C@H]1CN(C)C(=O)Cc1ccccc1,5,14,12,4,1,80*
Cc1ccc(S(=O)(=O)Nc2ccc3c(c2)CC(=O)N([C@H](C)CO)C[C@@H](C)[C@@H](CN(C)Cc2ccc(Cl)c(Cl)c2)O3)cc1,20,116*,0,0,-1,0
CC(C)NC(=S)N=Nc1c(O)[nH]c2ccc(C(C)C)cc12,-7,-17,48*,-5,1,2
O=C1CCC[C@@H]2c3[nH]c4ccccc4c3CCN12,10,x,-3,x,-3,1
COc1ccc(NC(=O)Nc2ccc3c(c2)CC(=O)N([C@H](C)CO)C[C@H](C)[C@@H](CN(C)Cc2ccc(Oc4ccccc4)cc2)O3)cc1,4,-12,-10,1,23*,-2
CC(C)OCCCNC1=C(Cl)C(=O)c2ccccc2C1=O,9,x,2,-45,-3,-4
SMILES,S100A4 MyoIIA,Statin myotox sup,PGC1a acetyl inh,rRNA inh HTS,SIRT5 inh,Cneo AK release
CC(C)=NNc1nc2c(c(=O)[nH]c(=O)n2C)n1CCc1ccccc1,25,x,2,8,37*,x
CCCCN(CCNP(=O)(OCC)OCC)CP(=O)(OCC)OCC,x,72*,5,x,x,1
CC(C)NC(=O)Nc1ccc2c(c1)C(=O)N([C@@H](C)CO)C[C@H](C)[C@H](CN(C)S(C)(=O)=O)O2,4,13,2,-4,1,40
COc1cccc(/C=N/NC(=O)c2cc(-c3cccn3C)n[nH]2)c1,-1,-11,x,-24*,2,-1
C=C(C)Cn1c(SCCN2CCOCC2)nc2c1c(=O)[nH]c(=O)n2C,x,6,6,x,x,-2
COc1ccc(-c2ccc(SCC(=O)c3cccs3)nn2)cc1OC,-9,x,-31,-34*,1,x
CC(OC(=O)CC1CCCCC1)C(=O)Nc1ccc(F)cc1 (stereo not drawn),-11,15,-15,-6,21*,0
CCOC(=O)c1c(NC(=O)c2c(Br)cnn2C)c(C#N)nn1-c1ccccc1,-7,15,-3,-29*,-4,7
Nc1ccc2c3c(cccc13)-c1ccccc1-2,5,126*,2,-11,x,4
CCCCCCn1c(=O)n2n(c1=O)[C@@H]1CN(S(=O)(=O)c3ccc(C)cc3)C[C@]1(O)[C@@H](OC(=O)NCc1ccccc1)C2,-1,27,x,-2,20*,-7
CN(C)CCOC(=O)CC12CC3CC(C1)CC(CC(=O)OCCN(C)C)(C3)C2,-1,x,x,18,-4,1
CCN(c1ccc(NC(=O)COC(=O)c2ccc(C)s2)cc1)C(C)C,2,5,0,-27*,-5,3
O=C(C[C@@H]1CC[C@@H]2[C@H](COC[C@@H](O)CN2Cc2nccs2)O1)N1CCC(Cc2ccccc2)CC1,x,27,-1,i,x,1
CN1/C(=C\C=Nc2ccccc2)C(C)(C)c2ccccc21,-48,85*,-3,x,x,-1
CN(CCCn1ccc(NC(=O)OCc2ccccc2)nc1=O)Cc1ccco1,-4,-7,-1,1,25*,-1
CCC(=O)OCC(=O)N=c1sccn1Cc1ccccc1Cl,0,4,4,-1,-2,3
C[C@@H]1CN([C@@H](C)CO)C(=O)c2cccc(N(C)C)c2O[C@H]1CN(C)Cc1ccncc1,4,-6,-2,2,3,51
